Source: PubChem BioAssay
Most compounds without a hit are left out; they make up all but 9.6% or so of the library.
TNAP inh no acc = TNAP (human) inhibition, acceptor-free conditions | P05186 | purified TNAP, CDP-star luminescence, 30 min | inhibition, % at 20 µM | 200,000 compounds, 0.26% hits | AID 1012;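 active means tissue-nonspecific alkaline phosphatase inhibition above about 50% at 20 µM in the single-dose screen, limit read from the data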;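 further: 0% = DMSO negative control and 100% = EDTA positive control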
Target sequence (P05186 whole entry, looked up): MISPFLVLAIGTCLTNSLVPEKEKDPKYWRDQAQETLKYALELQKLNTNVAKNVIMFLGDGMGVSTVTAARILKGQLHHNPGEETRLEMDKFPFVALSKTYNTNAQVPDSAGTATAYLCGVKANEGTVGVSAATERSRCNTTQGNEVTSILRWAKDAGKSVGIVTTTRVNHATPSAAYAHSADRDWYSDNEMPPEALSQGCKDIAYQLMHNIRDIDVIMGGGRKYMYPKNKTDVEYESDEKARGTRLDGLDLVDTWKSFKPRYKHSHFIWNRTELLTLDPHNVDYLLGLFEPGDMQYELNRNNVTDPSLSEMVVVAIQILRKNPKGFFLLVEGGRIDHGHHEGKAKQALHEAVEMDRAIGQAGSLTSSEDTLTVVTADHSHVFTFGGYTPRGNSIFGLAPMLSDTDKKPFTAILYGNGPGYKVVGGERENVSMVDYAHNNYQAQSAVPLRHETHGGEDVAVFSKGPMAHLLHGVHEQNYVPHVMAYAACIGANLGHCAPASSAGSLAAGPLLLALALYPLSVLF
TNAP act hi DEA = activators of human TNAP at high phosphate acceptor concentration; 200,000 tested, under 10 active; purified TNAP, CDP-star luminescence, 1 M DEA, 30 min; active compounds read high; 0 = EDTA background, 1 = DMSO-only activity; activation factor at 20 µM; P05186;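 active means activation factor at least 2 at 20 µM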
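Measured by: Luminescent substrate turnover signal | Test system: Human TNAP | Input: TNAP 1/800 final | Dosing: 20 µM single point | Schedule: 30 min, room temperature | Controls: EDTA wells as negative control, DMSO wells as positive control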
Lmaj promast = Leishmania major promastigote growth inhibition. Leishmania major promastigotes, resazurin fluorescence viability. inhibition, % at 10 µM. 200,000 compounds, 9% hits. AID 1063; in the data active means inhibition above about 50%;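 further: promastigotes grown with compound for 44 hours at 28 °C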
TNAP inh hi DEA = inhibitors of human TNAP at high phosphate acceptor concentration; P05186; inhibition, % at 20 µM; purified TNAP, CDP-star luminescence, 1 M DEA; 200,000 compounds, 0.03% hits;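 active means over 50% inhibition of tissue-nonspecific alkaline phosphatase at 20 µM in the single-dose screen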;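 further: plate controls were DMSO wells for no effect and EDTA-quenched wells as full inhibition for full effect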
bCat KO growth = beta-catenin-lacking colon tumor cell growth suppression. viability, % at 10 µM. 140,000 compounds, 1.5% hits. HCT116 beta-catenin knockout viability, CellTiter-Glo, 60 h; active compounds read low;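 active means viability at or under a set limit, the compound median less 4 SD, cut at about 6% in these data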;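 further: 0% = Hyamine 1622 control at 20 µM and 100% = untreated cell control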
PTEN del growth = PTEN-deleted cell growth suppression | AID 827 | 140,000 compounds, 1.2% hits | viability, % at 10 µM | HCT116 PTEN-null viability, CellTiter-Glo, 60 h; active compounds read low;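 active means viability at or below a set limit, 4 SD under the median of all tested compounds, cut at about 3.7% in these data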;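 further: PTEN knockout HCT116 line with beta catenin targeted HCT116 as companion control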
Starred values were filed as active, the others as inactive; x = no result shown.

SMILES | TNAP inh no acc | TNAP act hi DEA | Lmaj promast | TNAP inh hi DEA | bCat KO growth | PTEN del growth
Cc1cccc(OCC(=O)N2CCN(Cc3ccc([N+](=O)[O-])cc3)CC2)c1 | -4 | 1 | 58* | 1 | x | x
C=CCN1C(=O)NC(=O)/C(=C/c2cc3c4c(c2)CCCN4CCC3)C1=O | 20 | 1 | 93* | 4 | 105 | 99
O=C(c1ccccc1F)c1cn(Cc2ccccc2)c2ccccc12 | -10 | 1 | 54* | -4 | 86 | 75
CCC(C#N)(CC)P(=S)(c1ccccc1)c1ccccc1 | -7 | 1 | 100* | 0 | 68 | 62
COC(=O)CNC(=O)c1cn(CCC#N)nc1-c1ccc(F)cc1 | -8 | 1 | -5 | -4 | x | x
CCc1ccc2nc(N3CCC(C(=O)N4CCC5(CC4)OCCO5)CC3)sc2c1 | -6 | 1 | 9 | 0 | x | x
C=C(C=O)CC1CC(O)[C@]2(C)OC3CC4OC5C[C@]6(C)O[C@]7(C)CCC8OC9C[C@]%10(C)OC%11C(C)=CC(=O)OC%11CC%10OC9C[C@@H](C)C8OC7CC6O[C@]5(C)CC5OC5C4OC3CC2O1 (stereo partly drawn) | -6 | 1 | 101* | -3 | x | x
COc1cc(C(=O)Nc2ccc(Br)cc2C(=O)c2ccccc2Cl)cc(OC)c1OC | -18 | 1 | 51* | 0 | 51 | 22
Oc1cc2c(cc1O)[C@H]1c3ccccc3CN[C@@H]1CC2 | 92* | 0.9 | x | 7 | x | x
Cn1cc(C(=O)NCc2ccccc2)c2ccccc21 | -15 | 1 | 1 | -4 | x | x
O=c1[nH]c(O)c(N=Nc2ccc([N+](=O)[O-])cc2)c(=O)[nH]1 | 9 | 0.8 | 7 | 23 | x | x
Cc1nn(Cc2ccccc2)c(C)c1C(=O)NCc1ccccc1 | -6 | 1 | -2 | -3 | x | x
COc1ccc(OCC(=O)N2CCN(Cc3ccc(SC)cc3)CC2)cc1 | -11 | 1 | 84* | -4 | x | x
O=C(CN1CC=C(c2ccccc2)CC1)Nc1cc(Cl)ccc1Cl | -27 | 1 | 55* | 0 | 98 | 90
Cc1ccnc(-n2c(C)cc(C=C3C(=O)N(C)C(=S)N(C)C3=O)c2C)c1 | 6 | 1 | 51* | 1 | 79 | 74
Cc1ccc(O)c(C(=O)c2cc(C(=O)NCc3ccccc3)c(=O)n(Cc3ccccc3)c2)c1 | -9 | 1 | 78* | 0 | 70 | 66
CCN(CC)c1ccc(C=C2C(=O)N(C)C(=S)N(C)C2=O)o1 | 31 | 0.6 | 72* | 41 | 92 | 88
O=C(Oc1ccc([N+](=O)[O-])cc1)N1CCC(N2CCCCC2)CC1 | -5 | 1 | 93* | -2 | 83 | 87
CCCC[N+]1(C)[C@@H]2CC(OC(=O)[C@H](CO)c3ccccc3)C[C@H]1[C@@H]1O[C@@H]12 (stereo partly drawn) | -10 | 1.1 | x | -6 | x | x
CCN1CCN(S(=O)(=O)c2cnc(Cl)c(Br)c2)CC1 | -12 | 1.1 | -1 | -7 | 63 | 63
O=c1[nH]c(=S)[nH]c(O)c1N=Nc1ccc(S(=O)(=O)N2CCc3ccccc32)cc1 | 20 | 0.7 | 32 | 28 | x | x
C=C(CO)CC1CC(O)[C@]2(C)OC3CC4OC5C[C@]6(C)O[C@]7(C)CCC8OC9C[C@]%10(C)OC%11C(C)=CC(=O)OC%11CC%10OC9C[C@@H](C)C8OC7CC6O[C@]5(C)C/C=C\C4OC3CC2O1 (stereo partly drawn) | -2 | 1 | 56* | -4 | x | x
CC(=O)Nc1cc(C(=O)N2CCC3(CC2)OCCO3)ccc1Sc1ccc(F)cc1 | -10 | 1 | 7 | -4 | x | x
N/C(=N/[N+](=O)[O-])N1CCN(C(=O)c2ccc(Cl)cc2)CC1 | -6 | 1 | -5 | 1 | x | x
CC(NC1=NCCS1)c1ccccc1 (stereo not drawn) | -19 | 1.1 | 0 | -8 | x | x
SMILES | TNAP inh no acc | TNAP act hi DEA | Lmaj promast | TNAP inh hi DEA | bCat KO growth | PTEN del growth
COc1cccc(-n2c(/C=C/c3ccc(O)c(O)c3)nc3ccccc3c2=O)c1 | 84* | 0.7 | 21 | 31 | x | x
CC(C(=O)Nc1ccc(Br)cc1C(=O)c1ccccc1)N1CCOCC1 (stereo not drawn) | -8 | 1 | 99* | -2 | 82 | 88
CC(C)(C)NC(=S)N1CCn2cccc2C1c1cccnc1 (stereo not drawn) | -12 | 1.1 | -3 | -6 | x | x
CCOC(=O)c1c(C)[nH]c(C(=O)C(C)N2CCCC2)c1C (stereo not drawn) | 1 | 1 | -4 | -3 | x | x
O=C1NC(=S)N(c2ccccc2)C(=O)C1C(c1ccncc1)C1C(=O)NC(=S)N(c2ccccc2)C1=O (stereo not drawn) | -14 | 1 | -7 | 1 | x | x
Cc1ccc(-n2c(O)c(C=NCCC3=CCCCC3)c(=O)[nH]c2=O)cc1 | -6 | 1 | 7 | -2 | x | x
CCOC(=O)Cn1cc([N+](=O)[O-])nc1[N+](=O)[O-] | -7 | 1 | 99* | 1 | 95 | 97
O=[N+]([O-])c1ccc(N2CCNCC2)cc1NCc1ccco1 | 15 | 0.8 | 101* | 18 | 83 | 80
CCNC(=O)NNC(=O)C1CC(c2cccnc2)=NO1 (stereo not drawn) | -3 | 1.1 | -9 | -8 | x | x
Cc1nc2cc(F)ccc2n1C1CCN(Cc2nnnn2CCc2ccccc2)CC1 | -4 | 1 | 32 | -2 | 77 | 67
CC(=O)N(C1=NCCCS1)c1ccc(Cl)cc1 | -7 | 1 | 96* | -1 | x | x
CN1C(=O)C(=Cc2ccc(N3CCCCC3)o2)C(=O)N(C)C1=S | 36 | 0.6 | 2 | 36 | 88 | 96
CCCCCc1cc(O)c2c3c(c(=O)oc2c1)CN(C)CC3 | -4 | 1 | 99* | -2 | x | x
NC(=O)CS(=O)C(c1ccccc1)c1ccccc1 (stereo not drawn) | -13 | 1.1 | x | -8 | x | x
O=C(c1cccc2ccccc12)C1CCCN(C2CCC2)C1 (stereo not drawn) | 0 | 1 | 74* | 2 | x | x
Cc1ccccc1N1C(=O)CC(=O)N(c2ccccc2C)C1=O | -5 | 1 | -3 | 1 | 88 | 94
CCOC(=O)c1sc(N=Nc2c(O)[nH]c(=O)[nH]c2=O)c(C(=O)OCC)c1C | -55 | 1 | 59* | 4 | 84 | 86
O=C(Nc1nc(-c2ccccc2)c(-c2ccccc2)s1)c1ccc(S(=O)(=O)N(CCCl)CCCl)cc1 | -3 | 1 | 74* | 1 | 79 | 68
O=C1C2CCCN2C(c2ccncc2)N1c1ccc(Cl)c(Cl)c1 (stereo not drawn) | -15 | 1.1 | 0 | -8 | 85 | 81
COc1ccc(CCNCc2cccc(C(F)(F)F)c2)cc1OC | -8 | 1.1 | 8 | -5 | x | x
c1ccc(C(OCCN2CCNCC2)c2ccccc2)cc1 | -9 | 1 | 100* | -3 | 92 | 97
O=C(CNC(=O)OCc1ccccc1)Nc1ccc(Br)cc1C(=O)c1ccccc1 | -2 | 1.1 | -3 | -6 | 64 | 64
